4 compounds from the M2OR odorant receptor database can be followed below.

Common to all, as to settings: stereoisomer not certain
The test system of assay [1] is T1, O13C8 A19D.
T1 sequence (whole entry): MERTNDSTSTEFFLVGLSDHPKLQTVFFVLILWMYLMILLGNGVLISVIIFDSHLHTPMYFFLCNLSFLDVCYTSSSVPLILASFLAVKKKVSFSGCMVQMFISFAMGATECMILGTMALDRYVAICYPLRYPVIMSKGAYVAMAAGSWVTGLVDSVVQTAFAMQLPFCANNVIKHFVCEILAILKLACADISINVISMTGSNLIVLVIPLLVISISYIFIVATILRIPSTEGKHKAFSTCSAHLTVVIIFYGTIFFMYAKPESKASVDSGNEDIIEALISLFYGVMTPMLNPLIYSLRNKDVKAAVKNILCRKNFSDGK
In short, it runs like this: (§1)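 Each receptor–molecule pair is labelled responsive or non-responsive (inactive) according to whether the original authors judged the measured signal statistically different from baseline. The data were taken from the main text and supplementary material of published papers and checked for typos and inconsistencies. Assay methods differed by source, with transient luciferase assays in mammalian cell lines being common.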

The test system of assay [2] is T2, O13C9 H17L V19G L23H.
T2 sequence (whole entry): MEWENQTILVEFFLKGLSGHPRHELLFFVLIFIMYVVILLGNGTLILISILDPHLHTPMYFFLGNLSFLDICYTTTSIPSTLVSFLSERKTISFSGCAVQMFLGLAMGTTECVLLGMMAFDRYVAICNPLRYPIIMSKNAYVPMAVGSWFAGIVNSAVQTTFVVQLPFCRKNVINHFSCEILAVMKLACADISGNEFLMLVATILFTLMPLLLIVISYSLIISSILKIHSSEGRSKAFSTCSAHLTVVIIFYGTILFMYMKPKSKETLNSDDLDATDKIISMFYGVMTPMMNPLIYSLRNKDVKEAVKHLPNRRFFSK
In short, it runs like this: as §1

Assay [3] has as its system T3, O13C9 Q6H.
T3 sequence (whole entry): T2 sequence (whole entry) with Q6H, L17H, G19V, H23L
In short, it runs like this: as §1

Assay [4] deals with T4, O13F1 F18S T254M.
T4 sequence (whole entry): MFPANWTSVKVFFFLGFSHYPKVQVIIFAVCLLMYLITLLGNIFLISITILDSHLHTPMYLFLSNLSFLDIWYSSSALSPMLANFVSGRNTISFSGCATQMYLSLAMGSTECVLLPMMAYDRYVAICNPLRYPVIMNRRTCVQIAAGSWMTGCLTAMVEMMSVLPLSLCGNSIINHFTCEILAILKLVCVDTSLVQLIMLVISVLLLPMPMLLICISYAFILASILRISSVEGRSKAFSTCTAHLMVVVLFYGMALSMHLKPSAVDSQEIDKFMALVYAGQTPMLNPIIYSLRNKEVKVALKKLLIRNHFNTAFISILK
In short, it runs like this:
as §1

For assay [5], the system named is T5, O13F1 F18S.
T5 sequence (whole entry): T4 sequence (whole entry) with M254T
In short, it runs like this:
as §1

Assay [6] has as its system T6, O13G1 K46I M146L.
T6 sequence (whole entry): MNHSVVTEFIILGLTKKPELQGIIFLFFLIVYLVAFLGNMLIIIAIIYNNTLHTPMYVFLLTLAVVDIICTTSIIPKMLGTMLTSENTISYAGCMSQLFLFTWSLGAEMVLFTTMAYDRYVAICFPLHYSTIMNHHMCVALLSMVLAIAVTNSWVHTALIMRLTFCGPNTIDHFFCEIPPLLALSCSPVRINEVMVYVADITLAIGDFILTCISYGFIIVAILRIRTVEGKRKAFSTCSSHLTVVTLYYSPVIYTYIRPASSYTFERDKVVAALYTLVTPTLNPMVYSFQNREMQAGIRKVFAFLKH
In short, it runs like this: as §1

Assay [7] relates to T7, O13G1.
T7 sequence (whole entry): T6 sequence (whole entry) with I46K, I132V, L146M
In short, it runs like this: as §1

In assay [8] the test system is T8, O13H1 Y266S.
T8 sequence (whole entry): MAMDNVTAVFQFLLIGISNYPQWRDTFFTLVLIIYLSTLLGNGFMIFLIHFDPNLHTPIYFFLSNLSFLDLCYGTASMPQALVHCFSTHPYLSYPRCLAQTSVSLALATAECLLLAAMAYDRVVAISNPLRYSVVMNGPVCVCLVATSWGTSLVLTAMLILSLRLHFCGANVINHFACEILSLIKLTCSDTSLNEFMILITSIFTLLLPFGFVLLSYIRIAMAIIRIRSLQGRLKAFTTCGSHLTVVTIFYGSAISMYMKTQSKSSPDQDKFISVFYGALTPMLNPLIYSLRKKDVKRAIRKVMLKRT
In short, it runs like this: as §1

In assay [9] the test system is T9, O13J1.
T9 sequence (whole entry): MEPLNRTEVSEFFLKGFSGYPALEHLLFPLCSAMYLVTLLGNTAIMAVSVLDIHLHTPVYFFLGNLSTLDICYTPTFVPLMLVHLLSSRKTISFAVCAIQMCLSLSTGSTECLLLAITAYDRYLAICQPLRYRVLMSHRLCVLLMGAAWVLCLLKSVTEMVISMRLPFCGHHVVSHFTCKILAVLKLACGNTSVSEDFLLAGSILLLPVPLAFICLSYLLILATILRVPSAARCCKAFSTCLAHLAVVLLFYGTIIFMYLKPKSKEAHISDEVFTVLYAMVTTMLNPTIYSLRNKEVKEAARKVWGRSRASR
In short, it runs like this: as §1

Assay [10] deals with T10, O14A2 I133V.
T10 sequence (whole entry): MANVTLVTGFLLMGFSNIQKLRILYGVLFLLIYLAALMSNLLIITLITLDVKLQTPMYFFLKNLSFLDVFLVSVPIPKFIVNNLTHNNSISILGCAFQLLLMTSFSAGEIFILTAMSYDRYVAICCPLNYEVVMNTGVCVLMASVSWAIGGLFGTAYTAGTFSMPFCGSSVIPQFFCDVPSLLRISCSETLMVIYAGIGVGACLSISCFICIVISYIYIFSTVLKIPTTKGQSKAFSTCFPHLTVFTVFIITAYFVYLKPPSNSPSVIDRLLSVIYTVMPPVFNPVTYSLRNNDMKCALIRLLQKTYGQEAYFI
In short, it runs like this:
as §1

Assay [11] relates to T11, O14CZ.
T11 sequence (whole entry): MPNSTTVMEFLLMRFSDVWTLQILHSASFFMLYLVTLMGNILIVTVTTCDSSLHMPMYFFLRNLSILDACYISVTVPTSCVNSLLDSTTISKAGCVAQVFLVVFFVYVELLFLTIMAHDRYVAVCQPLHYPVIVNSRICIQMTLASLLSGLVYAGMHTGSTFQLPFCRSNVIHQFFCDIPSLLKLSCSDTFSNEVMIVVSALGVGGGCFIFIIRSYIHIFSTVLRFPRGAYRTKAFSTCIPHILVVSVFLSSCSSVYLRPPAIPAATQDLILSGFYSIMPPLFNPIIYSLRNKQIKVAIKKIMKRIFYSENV
In short, it runs like this: as §1

The subject of assay [12] is T12, O14I1 V36A D50N Y216C.
T12 sequence (whole entry): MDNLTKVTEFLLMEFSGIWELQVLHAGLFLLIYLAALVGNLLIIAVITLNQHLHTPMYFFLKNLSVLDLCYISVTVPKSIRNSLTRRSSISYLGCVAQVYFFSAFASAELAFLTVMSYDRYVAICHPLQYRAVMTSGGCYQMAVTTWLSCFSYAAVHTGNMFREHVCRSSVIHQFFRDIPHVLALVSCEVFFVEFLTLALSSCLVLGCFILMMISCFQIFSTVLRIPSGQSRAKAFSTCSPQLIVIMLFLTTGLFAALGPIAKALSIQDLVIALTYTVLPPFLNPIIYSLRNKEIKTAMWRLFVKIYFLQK
In short, it runs like this: as §1

For assay [13], the system named is T13, O14J1 N3Y.
T13 sequence (whole entry): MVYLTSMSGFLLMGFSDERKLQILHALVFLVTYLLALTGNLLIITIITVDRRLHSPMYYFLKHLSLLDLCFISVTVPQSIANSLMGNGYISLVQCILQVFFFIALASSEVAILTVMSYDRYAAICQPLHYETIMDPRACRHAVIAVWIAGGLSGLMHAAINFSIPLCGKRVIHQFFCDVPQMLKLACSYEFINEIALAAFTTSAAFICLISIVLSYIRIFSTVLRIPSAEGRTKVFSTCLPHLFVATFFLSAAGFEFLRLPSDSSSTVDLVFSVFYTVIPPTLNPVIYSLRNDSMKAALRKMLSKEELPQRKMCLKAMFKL
In short, it runs like this: as §1

For assay [14], the system named is T14, O14K1 D119Y.
T14 sequence (whole entry): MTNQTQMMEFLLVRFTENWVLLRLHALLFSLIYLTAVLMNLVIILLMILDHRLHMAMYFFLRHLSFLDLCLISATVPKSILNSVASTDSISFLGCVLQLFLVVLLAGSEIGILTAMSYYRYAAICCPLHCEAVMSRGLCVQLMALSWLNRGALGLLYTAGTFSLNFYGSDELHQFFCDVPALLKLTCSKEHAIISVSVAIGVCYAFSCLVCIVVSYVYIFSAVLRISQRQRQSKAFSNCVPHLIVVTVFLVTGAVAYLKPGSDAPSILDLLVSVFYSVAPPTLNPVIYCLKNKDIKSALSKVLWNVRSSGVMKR
In short, it runs like this:
as §1

Assay [15] concerns T15, O2A25.
T15 sequence (whole entry): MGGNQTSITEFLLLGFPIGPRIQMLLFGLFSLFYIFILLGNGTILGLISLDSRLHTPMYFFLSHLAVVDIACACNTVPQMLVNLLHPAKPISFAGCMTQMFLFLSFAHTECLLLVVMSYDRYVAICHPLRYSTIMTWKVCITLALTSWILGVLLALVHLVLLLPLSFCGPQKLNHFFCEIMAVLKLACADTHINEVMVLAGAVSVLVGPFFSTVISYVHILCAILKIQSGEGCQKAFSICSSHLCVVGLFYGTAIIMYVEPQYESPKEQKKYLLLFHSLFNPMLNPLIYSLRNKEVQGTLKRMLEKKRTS
In short, it runs like this: as §1

Assay [16] relates to T16, O2AE1.
T16 sequence (whole entry): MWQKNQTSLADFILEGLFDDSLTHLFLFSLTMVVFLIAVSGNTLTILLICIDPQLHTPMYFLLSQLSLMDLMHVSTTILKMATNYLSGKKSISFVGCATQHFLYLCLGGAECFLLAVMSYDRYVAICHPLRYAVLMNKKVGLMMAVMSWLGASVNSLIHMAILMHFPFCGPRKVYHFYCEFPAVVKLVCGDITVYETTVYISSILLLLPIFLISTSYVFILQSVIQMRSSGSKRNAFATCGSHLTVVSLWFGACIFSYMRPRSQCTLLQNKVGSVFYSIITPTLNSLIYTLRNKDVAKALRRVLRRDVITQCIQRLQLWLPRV
In short, it runs like this: as §1

The test system of assay [17] is T17, O2AJ1.
T17 sequence (whole entry): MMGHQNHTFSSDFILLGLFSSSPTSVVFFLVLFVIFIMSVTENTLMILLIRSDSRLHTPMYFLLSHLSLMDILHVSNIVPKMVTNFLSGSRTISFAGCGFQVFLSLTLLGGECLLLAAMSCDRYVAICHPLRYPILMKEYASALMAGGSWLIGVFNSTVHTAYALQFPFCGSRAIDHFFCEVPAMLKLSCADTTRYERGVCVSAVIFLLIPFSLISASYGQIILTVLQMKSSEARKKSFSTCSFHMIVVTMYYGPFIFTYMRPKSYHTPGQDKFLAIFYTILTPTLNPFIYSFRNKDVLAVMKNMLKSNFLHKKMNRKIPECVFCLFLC
In short, it runs like this: as §1

Assay [18] has as its system T18, O2AK2 S99N.
T18 sequence (whole entry): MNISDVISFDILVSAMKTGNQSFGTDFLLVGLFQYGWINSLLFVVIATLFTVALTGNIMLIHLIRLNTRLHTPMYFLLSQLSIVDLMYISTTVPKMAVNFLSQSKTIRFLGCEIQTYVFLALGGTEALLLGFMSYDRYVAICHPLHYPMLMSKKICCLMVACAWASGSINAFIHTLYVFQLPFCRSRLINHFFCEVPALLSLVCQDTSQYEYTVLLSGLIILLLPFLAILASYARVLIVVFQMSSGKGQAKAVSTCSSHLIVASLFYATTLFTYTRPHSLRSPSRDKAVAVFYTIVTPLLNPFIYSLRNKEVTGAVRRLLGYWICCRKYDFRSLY
In short, it runs like this: as §1

Assay [19] concerns T19, O1440.
T19 sequence (whole entry): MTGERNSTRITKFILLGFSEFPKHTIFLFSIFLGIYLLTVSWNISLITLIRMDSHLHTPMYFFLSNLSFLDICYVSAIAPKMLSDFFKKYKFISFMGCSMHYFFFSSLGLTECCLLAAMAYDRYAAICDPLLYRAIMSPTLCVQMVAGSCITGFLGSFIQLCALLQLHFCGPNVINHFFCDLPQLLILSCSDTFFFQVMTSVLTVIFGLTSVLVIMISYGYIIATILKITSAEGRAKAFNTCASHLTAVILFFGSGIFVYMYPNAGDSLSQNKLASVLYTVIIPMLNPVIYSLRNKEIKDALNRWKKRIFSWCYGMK
In short, it runs like this: as §1

The subject of assay [20] is T20, O1440.
T20 sequence (whole entry): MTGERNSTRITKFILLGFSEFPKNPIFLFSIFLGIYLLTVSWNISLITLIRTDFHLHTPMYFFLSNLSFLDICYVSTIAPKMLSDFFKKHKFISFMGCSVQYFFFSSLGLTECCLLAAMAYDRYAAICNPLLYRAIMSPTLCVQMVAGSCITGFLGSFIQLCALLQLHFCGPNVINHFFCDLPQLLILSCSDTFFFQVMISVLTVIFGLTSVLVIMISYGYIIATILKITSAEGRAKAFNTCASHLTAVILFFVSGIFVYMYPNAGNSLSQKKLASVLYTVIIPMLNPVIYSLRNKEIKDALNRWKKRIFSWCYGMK
In short, it runs like this:
as §1
This is another data set of the same source.

Substitutions are numbered along the chain they refer to.
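Note: active if original authors judged signal statistically different from baseline.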

On to `Cc1cnc(C)c(C)n1`, for which the “odorant receptor agonist call” value in assay [1], in assay [2], in [3], in assay [4], in assay [5] and in [6] was “inactive” throughout. Besides, the “odorant receptor agonist call” value in assay [7], in assay [8], in [9], in assay [10], in assay [11] and in [12] was “inactive” throughout. In addition, the “odorant receptor agonist call” value in assay [13], in [14], in assay [15], in [16], in assay [17] and in assay [18] was “inactive” throughout.
As to `CC1CC=CCCCCCCCCC(=O)C1` (stereo not drawn), the “odorant receptor agonist call” value in [19] and in assay [20] was “active” throughout.
With `c1ccc2ncccc2c1`, the “odorant receptor agonist call” value in [15] was “active”.
On to `O=C1CCCCCCCCC1`, for which the “odorant receptor agonist call” value in assay [19] and in assay [20] was “inactive” throughout.
